What was measured:
Leishmania donovani = assay: Antileishmanial activity against Leishmania donovani amastigotes infected in mouse J774A1 cells assessed as inhibition of parasite growth after 72 hrs by luciferase reporter gene assay; format: functional, organism-based; conditions: J774.A1, 72 h
How it was run: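 J774A.1 macrophages seeded at 4 × 10⁴ cells/well in RPMI-1640 with 10% fetal calf serum, 37 °C CO₂, 24 h. Stationary-phase promastigotes then added at 4 × 10⁵/well and left to convert to intracellular amastigotes. Medium replaced with compound at 0.62–40 µM for 72 h at 37 °C. Steady Glo luciferase luminescence, growth inhibition relative to untreated controls.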

[1] = Toxicity in mouse J774A1 cells; format: cell-based, J774.A1
[2] = (§1) Selectivity index, ratio of CC50 for mouse J774A1 cells to IC50 for Leishmania donovani amastigotes; format: functional, J774.A1
How it was run: (§2)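 Ratio of CC50 in J-774 A-1 cells to IC50 against L. donovani amastigotes.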

J774.A1 = assay: as §1; format: functional; how it was run: as §2

Molecule	IC50 (Leishmania donovani)	CC50 [1]	Selectivity Index [2]	Selectivity Index (J774.A1)
COC(=O)[C@@H]1Cc2c([nH]c3ccccc23)[C@H](c2ccc(C)cc2)N1C(=O)C(=O)c1c[nH]c2ccccc12	7.37 µM	27.4 µM	3.72	–
COC(=O)[C@H]1Cc2c([nH]c3ccccc23)[C@H](c2ccc(C(C)C)cc2)N1C(=O)C(=O)c1c[nH]c2ccccc12	6.02 µM	15.1 µM	2.51	–
COC(=O)[C@@H]1Cc2c([nH]c3ccccc23)[C@@H](c2ccccc2Br)N1C(=O)C(=O)c1c[nH]c2ccc(Br)cc12	4.09 µM	7.25 µM	1.77	–
CCc1ccc([C@@H]2c3[nH]c4ccccc4c3C[C@H](C(=O)OC)N2C(=O)C(=O)c2c[nH]c3ccccc23)cc1	5.17 µM	163 µM	31.48	–
CCc1ccc([C@H]2c3[nH]c4ccccc4c3C[C@H](C(=O)OC)N2C(=O)C(=O)c2c[nH]c3ccc(Br)cc23)cc1	5.86 µM	9.48 µM	1.62	–
CCc1ccc([C@@H]2c3[nH]c4ccccc4c3C[C@H](C(=O)OC)N2C(=O)C(=O)c2c[nH]c3ccc(Br)cc23)cc1	5.36 µM	11.6 µM	2.17	–
COC(=O)[C@@H]1Cc2c([nH]c3ccccc23)[C@@H](c2ccc(Cl)cc2)N1C(=O)C(=O)c1c[nH]c2ccccc12	4.36 µM	11.3 µM	2.6	–
COC(=O)[C@@H]1Cc2c([nH]c3ccccc23)[C@H](c2ccc(C)cc2)N1C(=O)C(=O)c1c[nH]c2ccc(Br)cc12	5.18 µM	10.1 µM	1.95	–
COC(=O)[C@@H]1Cc2c([nH]c3ccccc23)[C@@H](c2ccccc2Br)N1C(=O)C(=O)c1c[nH]c2ccccc12	3.79 µM	30.1 µM	7.94	–
COC(=O)[C@@H]1Cc2c([nH]c3ccccc23)[C@@H](c2ccc(Cl)cc2)N1C(=O)C(=O)c1c[nH]c2ccc(Br)cc12	4.02 µM	7.64 µM	1.9	–
COC(=O)[C@H]1Cc2c([nH]c3ccccc23)[C@@H](c2ccc(C(C)C)cc2)N1C(=O)C(=O)c1c[nH]c2ccc(Br)cc12	3.91 µM	7.77 µM	1.99	–
COC(=O)[C@H]1Cc2c([nH]c3ccccc23)[C@@H](c2ccc(C(C)C)cc2)N1C(=O)C(=O)c1c[nH]c2ccccc12	6.74 µM	32.6 µM	4.84	–
COC(=O)[C@H]1Cc2c([nH]c3ccccc23)[C@H](c2ccc(C(C)C)cc2)N1C(=O)C(=O)c1c[nH]c2ccc(Br)cc12	4.44 µM	9.04 µM	2.04	–
CCc1ccc([C@H]2c3[nH]c4ccccc4c3C[C@H](C(=O)OC)N2C(=O)C(=O)c2c[nH]c3ccccc23)cc1	8.04 µM	30.9 µM	3.84	–
COC(=O)[C@@H]1Cc2c([nH]c3ccccc23)[C@@H](c2ccc(C)cc2)N1C(=O)C(=O)c1c[nH]c2ccccc12	6.79 µM	34.4 µM	5.07	–
sodium stibogluconate	–	–	–	5.53
COC(=O)[C@@H]1Cc2c([nH]c3ccccc23)[C@@H](c2ccc(C)cc2)N1C(=O)C(=O)c1c[nH]c2ccc(Br)cc12	4.79 µM	8.83 µM	1.84	–
